According to ChEMBL document CHEMBL4229380, “Arylureas derived from colchicine: Enhancement of colchicine oncogene downregulation activity” (Eur J Med Chem, 2018):

How the values were obtained:
[1] = test system: HT-29; test: Antiproliferative activity against human HT-29 cells after 2 days by MTT assay; format: functional, cell-based; details: HT-29, 48 h
Procedure, shortened: (§1)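 Cells (5×10^3 per well) in DMEM with 10% FBS, glucose, glutamine and antibiotics were exposed to serial dilutions (stocks in DMSO) for 2 days at 37 °C, 5% CO2. MTT was added for 3 h, formazan was dissolved in DMSO and absorbance read at 490 nm. Viability was taken as % of untreated cells. IC50 was read graphically from three independent experiments.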

[2] = test system: MCF7; test: Antiproliferative activity against human MCF7 cells after 2 days by MTT assay; format: functional, cell-based; details: MCF7, 48 h; procedure, shortened: as §1
[3] = test system: HeLa; test: Antiproliferative activity against human HeLa cells after 2 days by MTT assay; format: functional, cell-based; details: 48 h; procedure, shortened: as §1
[4] = test system: HEK293; test: Antiproliferative activity against human HEK293 cells after 2 days by MTT assay; format: cell-based; details: HEK293, 48 h; procedure, shortened: as §1
[5] = test system: HT-29; test: Induction of apoptosis in human HT-29 cells assessed as viable cells at 5 nM after 48 hrs by Annexin V-FITC staining-based flow cytometric analysis (reference value: 82 +/- 1%); format: functional; details: HT-29, 48 h, read-out: Activity
[6] = test system: HT-29; test: Induction of apoptosis in human HT-29 cells assessed as apoptotic cells at 5 nM after 48 hrs by Annexin V-FITC staining-based flow cytometric analysis (reference value: 13 +/- 3%); format: functional
[7] = test system: HT-29; test: Induction of apoptosis in human HT-29 cells assessed as necrotic cells at 5 nM after 48 hrs by Annexin V-FITC staining-based flow cytometric analysis (reference value: 2 +/- 6%); format: functional
[8] = test system: HT-29; test: Effect on c-MYC gene expression in human HT-29 cells assessed as c-MYC level at 5 nM after 48 hrs by RT-qPCR analysis; format: functional
Procedure, shortened: (§2)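 HT-29 cells at 70–80% confluence were seeded at 1.5×10^5 per well and left 24 h, then treated 48 h, with DMSO as control. Total RNA was extracted and VEGF-A, c-Myc and hTERT were quantified by TaqMan qPCR, normalized to β-actin and to living cell number. Results are % expression versus control, at least three measurements.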

[9] = test system: HT-29; test: Effect on hTERT gene expression in human HT-29 cells assessed as hTERT level at 5 nM after 48 hrs by RT-qPCR analysis; format: functional; procedure, shortened: as §2
[10] = test system: HT-29; test: Effect on VEGF gene expression in human HT-29 cells assessed as VEGF level at 5 nM after 48 hrs by RT-qPCR analysis; format: functional; procedure, shortened: as §2
[11] = test system: HT-29; test: Effect on c-MYC protein expression in human HT-29 cells assessed as c-MYC level at 5 nM after 48 hrs by ELISA; format: functional
Procedure, shortened: (§3)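 HT-29 cells (1.5×10^5 per well, 24 h pre-culture) were treated 48 h and washed in PBS. They were lysed in Tris pH 7.4 buffer with detergents, phosphatase inhibitors, PMSF and protease inhibitors. Lysates were adjusted to 200 µg/mL protein (Bradford) and total c-Myc or VEGFR-2 was measured by sandwich ELISA kit. Values are % of DMSO control, ≥3 measurements.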

[12] = test system: HT-29; test: Effect on VEGFR2 protein expression in human HT-29 cells assessed as VEGFR2 level at 5 nM after 48 hrs by ELISA; format: functional; procedure, shortened: as §3
[13] = test system: HT-29; test: Effect on VEGF protein expression in human HT-29 cells assessed as secreted VEGF level in culture media at 5 nM after 48 hrs by ELISA
[14] = test system: HT-29; test: Induction of apoptosis in human HT-29 cells assessed as viable cells at 15 nM after 48 hrs by Annexin V-FITC staining-based flow cytometric analysis (reference value: 82 +/- 1%); format: functional; details: HT-29, 48 h, read-out: Activity
[15] = test system: HT-29; test: Induction of apoptosis in human HT-29 cells assessed as apoptotic cells at 15 nM after 48 hrs by Annexin V-FITC staining-based flow cytometric analysis (reference value: 13 +/- 3%); format: functional
[16] = test system: HT-29; test: Induction of apoptosis in human HT-29 cells assessed as necrotic cells at 15 nM after 48 hrs by Annexin V-FITC staining-based flow cytometric analysis (reference value: 2 +/- 6%); format: functional
[17] = test system: HT-29; test: Effect on c-MYC gene expression in human HT-29 cells assessed as c-MYC level at 15 nM after 48 hrs by RT-qPCR analysis; format: functional; procedure, shortened: as §2
[18] = test system: HT-29; test: Effect on hTERT gene expression in human HT-29 cells assessed as hTERT level at 15 nM after 48 hrs by RT-qPCR analysis; format: functional; procedure, shortened: as §2
[19] = test system: HT-29; test: Effect on VEGF gene expression in human HT-29 cells assessed as VEGF level at 15 nM after 48 hrs by RT-qPCR analysis; format: functional; procedure, shortened: as §2
[20] = test system: HT-29; test: Effect on c-MYC protein expression in human HT-29 cells assessed as c-MYC level at 15 nM after 48 hrs by ELISA; format: functional; procedure, shortened: as §3
[21] = test system: HT-29; test: Effect on VEGFR2 protein expression in human HT-29 cells assessed as VEGFR2 level at 15 nM after 48 hrs by ELISA; format: functional; procedure, shortened: as §3
[22] = test system: HT-29; test: Effect on VEGF protein expression in human HT-29 cells assessed as secreted VEGF level in culture media at 15 nM after 48 hrs by ELISA

Row | SMILES | IC50 [1] | IC50 [2] | IC50 [3] | IC50 [4] | other results
1 | COc1cc2c(c(OC)c1OC)-c1ccc(OC)c(=O)cc1[C@@H](NC(=O)Nc1c(Cl)cccc1Cl)CC2 | 40 nM | 13 nM | 22 nM | 42 nM | –
2 | COc1cc2c(c(OC)c1OC)-c1ccc(OC)c(=O)cc1[C@@H](NC(=O)NC1CCCCC1)CC2 | 37 nM | 89 nM | 87 nM | 98 nM | –
3 | COc1cc2c(c(OC)c1OC)-c1ccc(OC)c(=O)cc1[C@@H](NC(=O)Nc1ccccc1)CC2 | 11 nM | 12 nM | 12 nM | 10 nM | –
4 | COc1cc2c(c(OC)c1OC)-c1ccc(OC)c(=O)cc1[C@@H](NC(=O)Nc1c(F)cccc1F)CC2 | 25 nM | 42 nM | 18 nM | 46 nM | viability at 0.015 µM [14]: 87%; Activity [15]: 12%; Activity [16]: 1%; Activity [17]: 88%; Activity [18]: 36%; Activity [19]: 38%; Activity [20]: 42%; Activity [21]: 35%; Activity [22]: 11%
5 | COc1cc2c(c(OC)c1OC)-c1ccc(OC)c(=O)cc1[C@@H](NC(=O)Nc1cccc3ccccc13)CC2 | 11.1 nM | 17 nM | 16 nM | 9 nM | –
6 | COc1cc2c(c(OC)c1OC)-c1ccc(OC)c(=O)cc1[C@@H](NC(=O)Nc1cc(F)cc(F)c1)CC2 | 10 nM | 20 nM | 16 nM | 10 nM | –
7 | COc1cc2c(c(OC)c1OC)-c1ccc(OC)c(=O)cc1[C@@H](NC(=O)Nc1ccc(C(F)(F)F)cc1Cl)CC2 | 190 nM | 200 nM | 220 nM | 220 nM | –

The next compounds have a lower IC50 [1] than those just listed; values first:

Row | IC50 [1] | IC50 [2] | IC50 [3] | SMILES | IC50 [4] | other results
8 | 4.3 nM | 370 nM | 8 nM | COc1cc2c(c(OC)c1OC)-c1ccc(OC)c(=O)cc1[C@@H](NC(=O)Nc1cccc(Cl)c1)CC2 | 4.6 nM | viability at 0.005 µM [5]: 62%; Activity [6]: 37%; Activity [7]: 1%; Activity [8]: 104%; Activity [9]: 90%; Activity [10]: 95%; Activity [11]: 87%; Activity [12]: 15%; Activity [13]: 114%
9 | 3.8 nM | 4.4 nM | 3 nM | COc1cc2c(c(OC)c1OC)-c1ccc(OC)c(=O)cc1[C@@H](NC(=O)Nc1ccccc1OC(F)(F)F)CC2 | 5 nM | –
10 | 4.7 nM | 6 nM | 6 nM | COc1cc2c(c(OC)c1OC)-c1ccc(OC)c(=O)cc1[C@@H](NC(=O)Nc1ccccc1F)CC2 | 5 nM | –
